# Assay results published in ChEMBL document CHEMBL1149143, “Synthesis, antimalarial activity, and molecular modeling of new pyrrolo[1,2-a]quinoxalines, bispyrrolo[1,2-a]quinoxalines, bispyrido[3,2-e]pyrrolo[1,2-a]pyrazines, and bispyrrolo[1,2-a]thieno[3,2-e]pyrazines” (J Med Chem, 2004).
# Legend:
# [1] = Lipophilicity at pH 5; assay type: physicochemical; settings: buffer, read-out: Log D5.0
# In short: (§1)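 Octanol/buffer shake partition: phosphate buffer pH 7.4 or acetate buffer pH 5.0, phases mutually presaturated; compound at 50–250 μg/mL in buffer. Aqueous phase shaken with octanol 30 min, centrifuged 3000 rpm 10 min. Aqueous peak areas before and after partitioning by reversed-phase C8 HPLC (acetonitrile–acetate pH 4, 80:20; 60 °C; UV 254 nm).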
# Plasmodium falciparum [2] = test: In vitro antimalarial activity against Thai strain of Plasmodium falciparum; assay type: functional, organism-based
# In short: (§2)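 P. falciparum kept on human erythrocytes; CQ-sensitive Thai and CQ-resistant FcB1 and K1 strains. Drugs diluted serially in culture medium, added to asynchronous cultures (1% parasitemia, 1% hematocrit) for 24 h at 37 °C, then 0.5 μCi [³H]hypoxanthine per well for 24 h more. Uptake compared with drug-free controls; IC50 from concentration–response curve, mean ± SD of independent experiments. DMSO ≤0.1%.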
# Plasmodium falciparum [3] = test: Resistance index as IC50 for Plasmodium falciparum K1 and Thai strains; assay type: functional
# L6 [4] = test: In vitro cytotoxicity against mammalian L6 cells was determined; assay type: functional, cell-based; settings: Rattus norvegicus
# In short: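 L6 cells, 10⁴ per well, exposed to a range of inhibitor concentrations for up to 5 days. Proliferation read by XTT colorimetric assay; inhibition relative to DMSO-treated controls; IC50 reported.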
# Plasmodium falciparum [5] = test: In vitro antimalarial activity against Plasmodium falciparum K1; assay type: functional, organism-based; in short: as §2
# Plasmodium falciparum [6] = test: Resistance index as ratio of IC50 for Plasmodium falciparum FcB1 and Thai strains; assay type: functional
# L6 [7] = test: Selectivity IC50 index against Plasmodium falciparum K1 compared to L6 cells; assay type: functional
# [8] = Food vacuolar accumulation ratio was determined; assay type: functional
# In short: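 Calculated, not measured: VAR from the compound's pKa values, assuming vacuolar pH 5.0 and external pH 7.4.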
# [9] = Lipophilicity at pH 7.4; assay type: physicochemical; settings: buffer, read-out: Log D7.4; in short: as §1
# Plasmodium falciparum [10] = test: In vitro antimalarial activity against Plasmodium falciparum FcB1; assay type: functional, organism-based; in short: as §2
compound,measurement,setting,value
COc1ccc2nc(NCCCN3CCN(CCCNc4nc5ccc(OC)cc5n5cccc45)CC3)c3cccn3c2c1,logD,[1],1.88
same,IC50,Plasmodium falciparum [2],40 nM
same,Ratio,Plasmodium falciparum [3],2
same,IC50,L6 [4],4.06 µM
same,IC50,Plasmodium falciparum [5],80 nM
same,Ratio,Plasmodium falciparum [6],3.2
same,Ratio,L6 [7],52.7
same,Ratio,[8],72500
same,logD,[9],4.67
same,IC50,Plasmodium falciparum [10],130 nM
COc1ccc2nc(NCCCN3CCN(CCCNc4nc5ccc(OC)nc5n5cccc45)CC3)c3cccn3c2n1,logD,[1],3.97
same,Ratio,[8],33000
same,logD,[9],4.73
same,IC50,Plasmodium falciparum [10],600 nM
Clc1ccc2nc(NCCCN3CCN(CCCNc4nc5ccc(Cl)cc5n5cccc45)CC3)c3cccn3c2c1,logD,[1],3.43
same,IC50,Plasmodium falciparum [2],280 nM
same,Ratio,Plasmodium falciparum [3],1.7
same,IC50,L6 [4],4.01 µM
same,IC50,Plasmodium falciparum [5],480 nM
same,Ratio,Plasmodium falciparum [6],2.3
same,Ratio,L6 [7],8.2
same,Ratio,[8],2100
same,logD,[9],4.92
same,IC50,Plasmodium falciparum [10],640 nM
Clc1ccc2nc(NCCCNCCCNc3nc4ccc(Cl)cc4n4cccc34)c3cccn3c2c1,logD,[1],3.16
same,IC50,Plasmodium falciparum [2],470 nM
same,Ratio,Plasmodium falciparum [3],1.7
same,IC50,L6 [4],4.81 µM
same,IC50,Plasmodium falciparum [5],790 nM
same,Ratio,Plasmodium falciparum [6],2.4
same,Ratio,L6 [7],6.1
same,Ratio,[8],1600
same,logD,[9],5.06
same,IC50,Plasmodium falciparum [10],1140 nM
CCN(CC)CCCC(C)Nc1nc2ccc(Cl)cc2n2cccc12 (stereo not given),IC50,Plasmodium falciparum [2],1940 nM
same,Ratio,Plasmodium falciparum [3],1.6
same,IC50,L6 [4],17.3 µM
same,IC50,Plasmodium falciparum [5],3060 nM
same,Ratio,Plasmodium falciparum [6],2.5
same,Ratio,L6 [7],5.6
same,IC50,Plasmodium falciparum [10],4790 nM
CCN(CC)CCCC(C)Nc1nc2ccccc2n2cccc12 (stereo not given),IC50,Plasmodium falciparum [2],2950 nM
same,Ratio,Plasmodium falciparum [3],1.5
same,IC50,L6 [4],> 20 µM
same,IC50,Plasmodium falciparum [5],4340 nM
same,Ratio,Plasmodium falciparum [6],1.7
same,Ratio,L6 [7],>4.6
same,IC50,Plasmodium falciparum [10],4970 nM
COc1ccc2nc(NCCCN(C)CCCNc3nc4ccc(OC)cc4n4cccc34)c3cccn3c2c1,logD,[1],0.41
same,IC50,Plasmodium falciparum [2],120 nM
same,Ratio,Plasmodium falciparum [3],1.7
same,IC50,L6 [4],3.79 µM
same,IC50,Plasmodium falciparum [5],200 nM
same,Ratio,Plasmodium falciparum [6],2.7
same,Ratio,L6 [7],19.2
same,Ratio,[8],42100
same,logD,[9],3.41
same,IC50,Plasmodium falciparum [10],320 nM
c1cc2c(NCCCN3CCN(CCCNc4nc5ccsc5n5cccc45)CC3)nc3ccsc3n2c1,IC50,Plasmodium falciparum [10],930 nM
CCN(CC)CCCC(C)Nc1nc2cc(OC)ccc2n2cccc12 (stereo not given),IC50,Plasmodium falciparum [2],830 nM
same,Ratio,Plasmodium falciparum [3],2.1
same,IC50,L6 [4],> 20 µM
same,IC50,Plasmodium falciparum [5],1780 nM
same,Ratio,Plasmodium falciparum [6],3
same,Ratio,L6 [7],>11.2
same,IC50,Plasmodium falciparum [10],2470 nM
COc1ccc2nc(NCCCNCCCNc3nc4ccc(OC)cc4n4cccc34)c3cccn3c2c1,logD,[1],0.93
same,IC50,Plasmodium falciparum [2],140 nM
same,Ratio,Plasmodium falciparum [3],2.4
same,IC50,L6 [4],3.62 µM
same,IC50,Plasmodium falciparum [5],330 nM
same,Ratio,Plasmodium falciparum [6],2.1
same,Ratio,L6 [7],11
same,Ratio,[8],41700
same,logD,[9],2.58
same,IC50,Plasmodium falciparum [10],300 nM
COc1ccc2c(c1)nc(NCCCN(C)CCCNc1nc3cc(OC)ccc3n3cccc13)c1cccn12,logD,[1],0.93
same,IC50,Plasmodium falciparum [2],50 nM
same,Ratio,Plasmodium falciparum [3],1
same,IC50,L6 [4],5.74 µM
same,IC50,Plasmodium falciparum [5],50 nM
same,Ratio,Plasmodium falciparum [6],2.2
same,Ratio,L6 [7],106.3
same,Ratio,[8],105000
same,logD,[9],3.55
same,IC50,Plasmodium falciparum [10],110 nM
c1cnc2c(c1)nc(NCCCN1CCN(CCCNc3nc4cccnc4n4cccc34)CC1)c1cccn12,logD,[1],2.22
same,Ratio,[8],100
same,logD,[9],5.05
same,IC50,Plasmodium falciparum [10],1090 nM
CN(CCCNc1nc2ccc(Cl)cc2n2cccc12)CCCNc1nc2ccc(Cl)cc2n2cccc12,logD,[1],3.5
same,IC50,Plasmodium falciparum [2],400 nM
same,Ratio,Plasmodium falciparum [3],1.8
same,IC50,L6 [4],4.95 µM
same,IC50,Plasmodium falciparum [5],700 nM
same,Ratio,Plasmodium falciparum [6],2.5
same,Ratio,L6 [7],7.1
same,Ratio,[8],1800
same,logD,[9],4.44
same,IC50,Plasmodium falciparum [10],1010 nM
COc1ccc2c(c1)nc(NCCCN1CCN(CCCNc3nc4cc(OC)ccc4n4cccc34)CC1)c1cccn12,logD,[1],2.15
same,IC50,Plasmodium falciparum [2],30 nM
same,Ratio,Plasmodium falciparum [3],2.7
same,IC50,L6 [4],1.32 µM
same,IC50,Plasmodium falciparum [5],80 nM
same,Ratio,Plasmodium falciparum [6],4.3
same,Ratio,L6 [7],17.4
same,Ratio,[8],187000
same,logD,[9],3.72
same,IC50,Plasmodium falciparum [10],130 nM
COc1ccc2c(c1)nc(NCCCN1CCN(CCCNc3nc4cc(OC)ccc4n4c(Cl)ccc34)CC1)c1ccc(Cl)n12,logD,[1],4.17
same,IC50,Plasmodium falciparum [2],250 nM
same,Ratio,Plasmodium falciparum [3],1.32
same,IC50,L6 [4],3.07 µM
same,IC50,Plasmodium falciparum [5],330 nM
same,Ratio,Plasmodium falciparum [6],2.9
same,Ratio,L6 [7],9.3
same,Ratio,[8],900
same,logD,[9],5.74
same,IC50,Plasmodium falciparum [10],720 nM
c1ccc2c(c1)nc(NCCCN1CCN(CCCNc3nc4ccccc4n4cccc34)CC1)c1cccn12,logD,[1],1.31
same,IC50,Plasmodium falciparum [2],80 nM
same,Ratio,Plasmodium falciparum [3],4.6
same,IC50,L6 [4],5.04 µM
same,IC50,Plasmodium falciparum [5],370 nM
same,Ratio,Plasmodium falciparum [6],3.6
same,Ratio,L6 [7],13.6
same,Ratio,[8],409000
same,logD,[9],2.52
same,IC50,Plasmodium falciparum [10],290 nM
CN(CCCNc1nc2ccccc2n2cccc12)CCCNc1nc2ccccc2n2cccc12,logD,[1],1.56
same,IC50,Plasmodium falciparum [2],120 nM
same,Ratio,Plasmodium falciparum [3],2.3
same,IC50,L6 [4],6.2 µM
same,IC50,Plasmodium falciparum [5],280 nM
same,Ratio,Plasmodium falciparum [6],4
same,Ratio,L6 [7],22.1
same,Ratio,[8],226000
same,logD,[9],4.12
same,IC50,Plasmodium falciparum [10],480 nM
COc1ccc2c(c1)nc(NCCCNCCCNc1nc3cc(OC)ccc3n3cccc13)c1cccn12,logD,[1],0.8
same,IC50,Plasmodium falciparum [2],40 nM
same,Ratio,Plasmodium falciparum [3],2.7
same,IC50,L6 [4],2.98 µM
same,IC50,Plasmodium falciparum [5],110 nM
same,Ratio,Plasmodium falciparum [6],4.7
same,Ratio,L6 [7],26.6
same,Ratio,[8],104000
same,logD,[9],2.76
same,IC50,Plasmodium falciparum [10],190 nM
